Published values of several laboratories.
Lines come from different studies, so protocols differ.
ache: Acetylcholinesterase (ache, Electrophorus electricus, UniProt O42275)
Chrna7: Neuronal acetylcholine receptor subunit alpha-7 (Chrna7, Rattus norvegicus, UniProt Q05941)

| SMILES | target | effect on | action | method | notes | IC50 [µM] |
| --- | --- | --- | --- | --- | --- | --- |
| C#CCN(C)CCCOc1cccc(CN(C)c2c3c(nc4ccc(C)cc24)CCCC3)c1 | ache | enzyme activity | inhibitor | Ellman | – | 5.36 |
| CNC(=O)c1ccc(-c2cnn3ccc(C(=O)N(C)c4ccc(Cl)c(C(=O)OC)c4)cc23)cc1 | Tyrosine-protein kinase receptor UFO (AXL, Homo sapiens, UniProt P30530) | enzyme activity | inhibitor | – | – | > 30 |
| CC(C)C[C@H](NC(=O)[C@H]1O[C@@H]1C(=O)O)C(=O)NCCCCN=C(N)N | Pro-cathepsin H (Homo sapiens, UniProt P09668) | enzyme activity | inhibitor | – | – | 0.025 |
| C#CCN(C)CCCCCCCCOc1cccc(CN(C)c2c3c(nc4ccc(C)cc24)CCCC3)c1 | ache | enzyme activity | inhibitor | Ellman | – | 32.2 |
| COc1ccc2[nH]c3c(c2c1)CCN(C)CC3 | Chrna7 | ion current | antagonist | two-electrode voltage clamp | oocytes | 11.4 |
| CNC(=O)c1ccc(-c2cnn3ccc(C(=O)N(C)c4ccc(Cl)c(C(=O)O)c4)cc23)cc1 | Ephrin type-A receptor 4 (EPHA4, Homo sapiens, UniProt P54764) | enzyme activity | inhibitor | – | – | > 30 |
| COc1ccc2c3c([nH]c2c1)CCN(C)CC3 | Chrna7 | ion current | antagonist | two-electrode voltage clamp | oocytes | 10.2 |
| CCCCCCCCCC(=O)N[C@@H](CCCN=C(N)N)C(=O)N[C@H](C(=O)N[C@@H](CCCCN)C(=O)N[C@@H](CCCN=C(N)N)C(=O)CCl)C(C)C | Furin (FURIN, Homo sapiens, UniProt P09958) | enzyme activity | inhibitor | – | – | 0.00134 |
